Source: ChEMBL document CHEMBL3992564, “Design and synthesis of novel, potent and selective hypoxanthine analogs as adenosine A1 receptor antagonists and their biological evaluation” (Bioorg Med Chem, 2017)
Values after ≈ are worked out from the molar mass of the structure shown.

Experiments:
[1] = molecular target: T1, Adenosine receptor A1 (Homo sapiens, UniProt P30542); test: Displacement of [3H]DPCPX from human adenosine A1 receptor expressed in HEK293 cell membranes after 90 mins
T1 sequence (P30542 whole entry): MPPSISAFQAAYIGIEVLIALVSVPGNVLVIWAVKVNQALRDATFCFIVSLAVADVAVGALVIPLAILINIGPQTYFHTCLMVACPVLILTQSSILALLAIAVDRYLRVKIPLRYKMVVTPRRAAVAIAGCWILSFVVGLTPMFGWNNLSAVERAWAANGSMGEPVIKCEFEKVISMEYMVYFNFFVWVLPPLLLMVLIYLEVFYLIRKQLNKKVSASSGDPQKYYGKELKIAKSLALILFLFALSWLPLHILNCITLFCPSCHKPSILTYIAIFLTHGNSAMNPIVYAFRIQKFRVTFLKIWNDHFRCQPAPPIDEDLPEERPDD

[2] = molecular target: T2, Adenosine receptor A2b (Homo sapiens) (UniProt P29275); test: Displacement of [3H]MRS-1754 from human adenosine A2B receptor expressed in HEK293 cell membranes at 1 uM after 90 mins relative to control
T2 sequence (whole entry): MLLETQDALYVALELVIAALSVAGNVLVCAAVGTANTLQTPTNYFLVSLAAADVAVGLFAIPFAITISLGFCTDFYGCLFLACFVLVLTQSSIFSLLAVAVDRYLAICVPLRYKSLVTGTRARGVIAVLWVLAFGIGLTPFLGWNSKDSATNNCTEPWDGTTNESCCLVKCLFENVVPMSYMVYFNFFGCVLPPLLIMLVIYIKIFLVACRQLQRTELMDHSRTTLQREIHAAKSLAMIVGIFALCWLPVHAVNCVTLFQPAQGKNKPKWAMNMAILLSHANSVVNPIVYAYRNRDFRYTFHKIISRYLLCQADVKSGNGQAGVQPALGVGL
In short: (§1)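 Membranes from HEK-293 cells stably transfected with human receptor, pre-treated with adenosine deaminase. Radioligands: 1 nM [3H]DPCPX (A1), 1 nM [3H]ZM241385 (A2A), 1.6 nM [3H]MRS-1754 (A2B), 2 nM [3H]HEMADO (A3). Buffers: Tris pH 7.4 (A1, A2A, A3) or pH 6.5 (A2B), with ADA. Incubated 90 min at room temperature, then filtered. Nonspecific binding defined with 100 µM NECA. Ki from 8 concentrations run in triplicate.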

[3] = molecular target: Adenosine receptor A2a (Homo sapiens, UniProt P29274); test: Displacement of [3H]ZM241385 from human adenosine A2A receptor expressed in HEK293 cell membranes at 1 uM after 90 mins relative to control; in short: as §1
[4] = molecular target: T3, Adenosine receptor A3 (Homo sapiens) (UniProt P0DMS8); test: Displacement of [3H]HEMADO from human adenosine A3 receptor expressed in HEK293 cell membranes at 1 uM after 90 mins relative to control; in short: as §1
T3 sequence (whole entry): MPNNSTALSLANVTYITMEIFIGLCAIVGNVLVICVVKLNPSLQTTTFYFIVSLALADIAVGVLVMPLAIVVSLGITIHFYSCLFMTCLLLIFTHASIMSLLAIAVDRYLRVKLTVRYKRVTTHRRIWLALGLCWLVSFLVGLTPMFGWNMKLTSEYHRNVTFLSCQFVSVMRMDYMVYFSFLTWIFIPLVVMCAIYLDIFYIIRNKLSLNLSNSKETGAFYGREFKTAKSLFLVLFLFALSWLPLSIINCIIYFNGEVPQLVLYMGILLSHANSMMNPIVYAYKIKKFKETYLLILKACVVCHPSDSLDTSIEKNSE

[5] = molecular target: T1, Adenosine receptor A1; test: Antagonist activity at human adenosine A1 receptor expressed in HEK293 cells assessed as reduction in CPA-mediated inhibition of forskolin-stimulated cAMP level preincubated for 15 mins followed by CPA treatment for 15 mins and subsequent addition of forskolin measured after 30 mins by HTRF assay; format: functional, cell-based
[6] = molecular target: T2, Adenosine receptor A2b (Homo sapiens); test: Antagonist activity at human adenosine A2B receptor expressed in HEK293 cells assessed as reduction in NECA-induced increase in cAMP level at 1 uM preincubated for 15 mins followed by NECA addition measured after 15 mins by HTRF assay relative to control; format: functional, cell-based
In short: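 Overnight HEK-A1 or HEK-A2B cultures were treated with 1 U/mL ADA for 90 min at 37°C. Compound was added for 15 min, then agonist for 15 min (1 nM CPA for A1; 70 nM NECA for A2B) at room temperature in incomplete DMEM with ADA. Rolipram (20 µM) was included for A1 only. cAMP was read by HTRF.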

[7] = test system: Liver; test: Metabolic stability in rat liver microsomes assessed as metabolic rate measured after 30 mins in presence of NADPH; format: ADME, microsome; conditions: 0.5 h
[8] = test system: Liver; test: Metabolic stability in human liver microsomes assessed as metabolic rate measured after 30 mins in presence of NADPH; format: ADME, microsome; conditions: 0.5 h
[9] = Metabolic stability in rat liver microsomes assessed as parent compound remaining measured after 30 mins in presence of NADPH; format: ADME, microsome; conditions: read-out: Stability
[10] = Metabolic stability in human liver microsomes assessed as parent compound remaining measured after 30 mins in presence of NADPH; format: ADME, microsome; conditions: read-out: Stability
[11] = molecular target: T4, CYP1A2 (Homo sapiens, UniProt P05177); test: Inhibition of CYP1A2 (unknown origin) at 5 uM relative to control; format: ADME
T4 sequence (P05177 whole entry): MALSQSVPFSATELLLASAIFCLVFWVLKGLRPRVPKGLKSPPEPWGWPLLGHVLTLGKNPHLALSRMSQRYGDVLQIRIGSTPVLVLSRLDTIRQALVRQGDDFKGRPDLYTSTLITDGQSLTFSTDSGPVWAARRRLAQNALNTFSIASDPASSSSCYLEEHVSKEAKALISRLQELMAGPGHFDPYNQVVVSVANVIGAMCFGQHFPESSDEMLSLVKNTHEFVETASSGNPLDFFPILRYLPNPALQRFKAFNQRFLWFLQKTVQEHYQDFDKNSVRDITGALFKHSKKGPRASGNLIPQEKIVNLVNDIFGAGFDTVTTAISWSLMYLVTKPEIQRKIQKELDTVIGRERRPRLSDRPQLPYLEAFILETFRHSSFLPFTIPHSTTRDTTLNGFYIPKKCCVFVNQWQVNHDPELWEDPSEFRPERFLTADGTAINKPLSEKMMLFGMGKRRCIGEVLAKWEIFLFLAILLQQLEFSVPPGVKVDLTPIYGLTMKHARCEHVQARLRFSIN

[12] = molecular target: CYP2C9 (Homo sapiens, UniProt P11712); test: Inhibition of CYP2C9 (unknown origin) at 5 uM relative to control; format: ADME
[13] = molecular target: CYP2C19 (Homo sapiens, UniProt P33261); test: Inhibition of CYP2C19 (unknown origin) at 5 uM relative to control; format: ADME
[14] = molecular target: CYP2D6 (Homo sapiens, UniProt P10635); test: Inhibition of CYP2D6 (unknown origin) at 5 uM relative to control; format: ADME
[15] = molecular target: CYP3A4 (Homo sapiens, UniProt P08684); test: Inhibition of CYP3A4 (unknown origin) at 5 uM relative to control; format: ADME
[16] = Protein binding in rat plasma at 5 uM; format: ADME, cell-free; conditions: read-out: PPB (converted)
[17] = Thermodynamic solubility of the compound in pH 2 solution; format: physicochemical; conditions: read-out: Therm_solubility
[18] = Thermodynamic solubility of the compound in pH 4 solution; format: physicochemical; conditions: read-out: Therm_solubility
[19] = Thermodynamic solubility of the compound in pH 7.4 solution; format: physicochemical; conditions: read-out: Therm_solubility
[20] = AUC (0 to t) in Wistar rat at 3 mg/kg, iv by LC-Ms/MS analysis; format: ADME, organism-based; conditions: in vivo
In short: (§2)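 Male Wistar rats (230 ± 15 g), fasted overnight with water available. IV dose of 3 mg/kg given by tail vein as a solution (0.6 mg/mL, 5 mL/kg). PO dose of 5 mg/kg given by gavage as a suspension. Blood was collected into K2EDTA at 0.008 (IV only) to 24 h and plasma was spun off. Samples were precipitated with acetonitrile and run on LC/MS/MS. Parameters came from non-compartmental analysis of individual animals, mean of n = 4.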

[21] = Volume of distribution at steady state in Wistar rat at 3 mg/kg, iv by LC-Ms/MS analysis; format: ADME, organism-based; conditions: in vivo, read-out: Vdss
In short: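 Male Wistar rats (230 ± 15 g), fasted overnight with water available. IV dosing at 3 mg/kg by tail vein as solution (0.6 mg/mL, 5 mL/kg). PO dosing at 5 mg/kg by oral gavage. Serial blood sampling into K2EDTA from 0.008 (IV only) to 24 h. Plasma precipitated with acetonitrile containing internal standard and analysed by LC/MS/MS. Non-compartmental parameters calculated per animal; values are means of n = 4.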

[22] = Clearance in Wistar rat at 3 mg/kg, iv by LC-Ms/MS analysis; format: ADME, organism-based; conditions: in vivo; in short: as §2
[23] = Elimination half life in Wistar rat at 3 mg/kg, iv by LC-Ms/MS analysis; format: ADME, organism-based; conditions: in vivo, read-out: beta t1/2 (converted); in short: as §2
[24] = Drug metabolism assessed as hydroxylation at C-8 cyclopentyl by metabolic soft spot analysis; format: physicochemical
[25] = Drug metabolism assessed as N-oxidation by metabolic soft spot analysis; format: physicochemical

Chain of CYP3A4 (P08684 whole entry): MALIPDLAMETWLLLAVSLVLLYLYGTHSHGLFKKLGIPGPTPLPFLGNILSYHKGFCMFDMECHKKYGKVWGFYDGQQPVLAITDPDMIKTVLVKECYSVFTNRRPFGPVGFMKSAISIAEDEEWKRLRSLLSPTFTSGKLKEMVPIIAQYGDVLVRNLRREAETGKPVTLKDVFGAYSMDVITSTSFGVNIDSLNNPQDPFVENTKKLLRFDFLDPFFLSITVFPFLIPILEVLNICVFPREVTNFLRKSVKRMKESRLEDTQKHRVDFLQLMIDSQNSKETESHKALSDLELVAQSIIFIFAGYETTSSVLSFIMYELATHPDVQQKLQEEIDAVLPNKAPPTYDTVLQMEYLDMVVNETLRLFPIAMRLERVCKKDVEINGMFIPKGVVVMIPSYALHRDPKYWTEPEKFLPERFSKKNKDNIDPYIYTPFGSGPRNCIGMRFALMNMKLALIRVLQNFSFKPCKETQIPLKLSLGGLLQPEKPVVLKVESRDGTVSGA
Chain of CYP2C19 (P33261 whole entry): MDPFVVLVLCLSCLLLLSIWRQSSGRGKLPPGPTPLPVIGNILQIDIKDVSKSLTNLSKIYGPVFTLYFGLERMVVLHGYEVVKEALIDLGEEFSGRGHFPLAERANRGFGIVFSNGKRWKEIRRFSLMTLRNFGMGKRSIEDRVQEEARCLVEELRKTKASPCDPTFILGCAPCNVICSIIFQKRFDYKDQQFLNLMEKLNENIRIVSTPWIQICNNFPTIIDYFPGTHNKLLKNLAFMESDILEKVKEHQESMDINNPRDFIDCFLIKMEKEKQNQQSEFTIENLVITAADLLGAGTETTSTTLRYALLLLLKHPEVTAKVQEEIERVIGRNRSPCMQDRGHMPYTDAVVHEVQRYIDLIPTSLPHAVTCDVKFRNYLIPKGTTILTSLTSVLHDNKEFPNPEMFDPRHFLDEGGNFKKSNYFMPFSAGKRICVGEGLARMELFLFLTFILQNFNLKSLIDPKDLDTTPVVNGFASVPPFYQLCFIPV
Chain of CYP2D6 (P10635 whole entry): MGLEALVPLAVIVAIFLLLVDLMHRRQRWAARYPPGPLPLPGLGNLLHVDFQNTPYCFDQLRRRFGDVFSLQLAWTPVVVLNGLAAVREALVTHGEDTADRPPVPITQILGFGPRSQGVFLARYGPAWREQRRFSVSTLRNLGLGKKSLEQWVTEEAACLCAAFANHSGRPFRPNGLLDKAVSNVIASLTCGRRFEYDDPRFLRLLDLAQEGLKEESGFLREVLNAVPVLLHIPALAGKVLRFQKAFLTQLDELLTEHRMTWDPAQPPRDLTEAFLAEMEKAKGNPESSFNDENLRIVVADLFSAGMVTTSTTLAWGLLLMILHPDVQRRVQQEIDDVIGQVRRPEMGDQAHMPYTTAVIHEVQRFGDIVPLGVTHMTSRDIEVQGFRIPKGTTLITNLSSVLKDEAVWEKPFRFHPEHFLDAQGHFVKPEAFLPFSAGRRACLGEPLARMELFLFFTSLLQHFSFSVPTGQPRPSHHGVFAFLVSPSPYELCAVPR
Chain of CYP2C9 (P11712 whole entry): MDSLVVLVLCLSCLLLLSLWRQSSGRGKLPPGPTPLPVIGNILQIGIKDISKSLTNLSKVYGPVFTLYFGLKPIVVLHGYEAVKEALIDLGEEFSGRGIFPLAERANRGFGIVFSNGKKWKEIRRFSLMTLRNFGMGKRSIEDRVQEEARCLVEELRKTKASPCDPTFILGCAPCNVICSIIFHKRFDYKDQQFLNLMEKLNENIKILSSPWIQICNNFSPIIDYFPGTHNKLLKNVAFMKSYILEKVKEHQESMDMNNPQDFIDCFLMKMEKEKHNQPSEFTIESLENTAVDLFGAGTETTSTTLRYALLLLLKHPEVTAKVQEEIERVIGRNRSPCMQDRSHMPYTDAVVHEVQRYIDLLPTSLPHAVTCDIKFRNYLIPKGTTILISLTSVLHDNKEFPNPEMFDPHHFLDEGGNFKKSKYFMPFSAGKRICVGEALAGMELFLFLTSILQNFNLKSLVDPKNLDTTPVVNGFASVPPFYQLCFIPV
Chain of Adenosine receptor A2a (P29274 whole entry): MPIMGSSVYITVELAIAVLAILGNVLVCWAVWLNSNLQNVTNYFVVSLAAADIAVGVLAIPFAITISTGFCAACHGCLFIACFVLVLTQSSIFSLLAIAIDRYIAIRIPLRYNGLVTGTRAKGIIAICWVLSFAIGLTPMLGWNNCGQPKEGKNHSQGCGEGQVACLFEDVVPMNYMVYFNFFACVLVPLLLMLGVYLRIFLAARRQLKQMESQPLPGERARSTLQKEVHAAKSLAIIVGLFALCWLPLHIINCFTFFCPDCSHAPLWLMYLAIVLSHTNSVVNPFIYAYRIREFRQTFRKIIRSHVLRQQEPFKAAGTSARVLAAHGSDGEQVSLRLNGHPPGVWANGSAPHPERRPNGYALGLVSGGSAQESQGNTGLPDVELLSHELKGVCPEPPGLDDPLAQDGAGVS

## CCCn1c(OC2CCC(O)C2)nc2nc(C3CCCC3)[nH]c2c1=O (stereo not given)
[1]
  Ki: 57 nM
[2]
  inhibition: 35 to 41%
[3]
  inhibition: 0%
[4]
  inhibition: 37%
[5]
  Ki: 9.6 nM
[6]
  inhibition: 6%
[7]
  Drug metabolism: 0.1 nmol/min/mg
[8]
  Drug metabolism: 0.12 nmol/min/mg
[9]
  remaining at 0.5 h: 68%
[10]
  remaining at 0.5 h: 60%
[11]
  inhibition at 5 µM: 5%
[12]
  inhibition at 5 µM: 4%
[13]
  inhibition at 5 µM: 3%
[14]
  inhibition at 5 µM: 0%
[15]
  inhibition at 5 µM: 0%
[16]
  fraction unbound at 5 µM: 0.2
[17]
  solubility thermodynamic: 2590 µM (≈ 897 µg/mL)
[18]
  solubility thermodynamic: 276 µM (≈ 95.6 µg/mL)
[19]
  solubility thermodynamic: 182 µM (≈ 63.1 µg/mL)
[20]
  AUC(0-t): 3 µM·h
[21]
  Vd: 0.8 L/kg
[22]
  clearance: 48 mL/min/kg
[23]
  half-life: 18 min
[24]
  Drug metabolism: Metabolite_Detected
[25]
  Drug metabolism: Metabolite_Detected
